Measurements gathered from unrelated publications.
Compare with care: the assays were run in different laboratories.
Target: Muscarinic acetylcholine receptor M5 (CHRM5, Homo sapiens, UniProt P08912)
Concentration: 10 µM
One construct used (P08912 1-532): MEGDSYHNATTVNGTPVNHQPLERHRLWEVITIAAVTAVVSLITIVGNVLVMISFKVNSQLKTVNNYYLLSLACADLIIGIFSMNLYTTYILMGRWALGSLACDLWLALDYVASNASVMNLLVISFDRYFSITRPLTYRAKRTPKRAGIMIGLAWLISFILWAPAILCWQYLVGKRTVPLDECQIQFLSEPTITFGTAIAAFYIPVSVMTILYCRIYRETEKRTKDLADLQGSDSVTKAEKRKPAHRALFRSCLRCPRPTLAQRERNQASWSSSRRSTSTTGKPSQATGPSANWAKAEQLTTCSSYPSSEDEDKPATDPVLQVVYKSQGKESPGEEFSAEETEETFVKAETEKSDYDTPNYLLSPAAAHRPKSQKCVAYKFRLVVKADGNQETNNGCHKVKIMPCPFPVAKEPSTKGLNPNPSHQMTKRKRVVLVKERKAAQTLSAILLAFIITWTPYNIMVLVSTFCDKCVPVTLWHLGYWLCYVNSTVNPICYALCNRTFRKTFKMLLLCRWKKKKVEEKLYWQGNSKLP

The inhibition of `O=C(c1ccc(Cl)cc1)N(Cc1ccccc1)C1CCCCC1` is reported as -9.6% (cell-free assay).
The inhibition of `CN(C(=O)n1cnc(-c2ccc[n+]([O-])c2)c1)C1CCCCC1` is reported as 8.59% (cell-free assay).
`CNC(=N)NCCC[C@H](NC(=O)[C@H](CC(C)C)NC(=O)NNC(=O)[C@H](Cc1ccccc1)NC(=O)[C@H](CO)NC(=O)[C@H](CC(N)=O)NC(=O)[C@@H](Cc1ccncc1)NC(=O)[C@H](N)Cc1ccc(O)cc1)C(=O)N[C@@H](Cc1ccccc1)C(N)=O` gave an inhibition of 14.9% (ligand displacement).
`COc1cc(NC(C)=O)c(Cl)cc1C(=O)Nc1nccs1` gave an inhibition of -6.1% (cell-free assay).
`CCCNc1nc2ccccc2n1Cc1ccc(Cl)cc1` gave an inhibition of 14.5% (ligand displacement).
`CO[C@@H](C)c1c(Nc2ccc([C@H](N(C)C(=O)C3CCS(=O)(=O)CC3)C(F)(F)F)cc2)cnc2cc(Cl)nn12` has an inhibition of 14.6% (ligand displacement).
The inhibition of `CCN(CC)c1ccc(C2Nc3ccc(C(=O)c4ccccc4)cc3NC3=C2C(=O)CC(C)(C)C3)cc1` (centres unmarked) is reported as 20% (ligand displacement, radioligand).
`N#Cc1cc(Cn2c(N3CCCC3)nc3ccccc32)ccc1F` has an inhibition of 10.9% (ligand displacement).
